Measurements: ChEMBL document CHEMBL4477183, “Antimicrobial Peptide from the Wild Bee Hylaeus signatus Venom and Its Analogues: Structure-Activity Study and Synergistic Effect with Antibiotics” (J Nat Prod, 2016)
Activity calls are given as the source filed them. The rule behind the calls is not given here.

Legend:
[1] = system: Staphylococcus aureus; experiment: Antimicrobial activity against Staphylococcus aureus clinical isolates assessed as FIC index in presence of amoxicillin after 20 hrs by drop diffusion test; assay type: functional
[2] = system: Micrococcus luteus; experiment: Antimicrobial activity against Micrococcus luteus assessed as reduction in bacterial growth after 20 hrs by […]; assay type: functional
How it was run: (§1)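 Broth microdilution in LB (YPG for C. albicans) with 2-fold serial dilutions, final 0.1–100 μM. Mid-log cells grown 3–5 h at 37 °C were added at about 5 × 10^5 cfu/mL, then incubated 20 h at 37 °C with shaking. A540 was read every 15 min to build growth curves. Medium with cells served as growth control; at least three runs in duplicate.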

[3] = system: Pseudomonas aeruginosa; experiment: Antimicrobial activity against Pseudomonas aeruginosa 5482 assessed as reduction in bacterial growth after 20 hrs […]; assay type: functional; conditions: Pseudomonas aeruginosa, 5482, 20 h; how it was run: as §1
[4] = system: Pseudomonas aeruginosa; experiment: Antimicrobial activity against Pseudomonas aeruginosa assessed as compact cell levels at 30 uM after 60 mins by negative staining based TEM analysis; assay type: functional
How it was run: (§2)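 P. aeruginosa at 10^8 cfu/mL was exposed to peptide at 30 or 150 μM for 60 min, with untreated cells as control. Cells were centrifuged, washed twice in 0.9% NaCl and adsorbed 5–10 min on Parlodion-carbon-coated copper grids. They were negatively stained 30–40 s with 0.25% phosphotungstic acid (pH 7.3) plus 0.01% BSA, air-dried and imaged by TEM.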

[5] = system: Candida albicans; experiment: Antifungal activity against Candida albicans assessed as reduction in fungal growth after 20 hrs by […]; assay type: functional; how it was run: as §1
[6] = system: Pseudomonas aeruginosa; experiment: Antimicrobial activity against Pseudomonas aeruginosa assessed as induction of inner bacterial content leakage at 30 uM after 60 mins by TEM analysis; assay type: functional, organism-based; how it was run: as §2
[7] = system: Pseudomonas aeruginosa; experiment: Antimicrobial activity against Pseudomonas aeruginosa assessed as cell envelope detachment at 150 uM after 60 mins by negative staining based TEM analysis; assay type: functional, organism-based; how it was run: as §2
[8] = Hemolytic activity in human type RBC after 1 hr; assay type: ADME, cell-based, Erythrocyte; conditions: red blood cells (erythrocytes), read-out: LC50
How it was run: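 Peptides at 2.5–400 μM were incubated with a 4% suspension of human erythrocytes in physiological solution for 1 h at 37 °C, then centrifuged at 250g for 5 min; supernatant A540 was read. Saline-treated cells gave 0% lysis and 0.2% Triton X-100 gave 100%. LC50 is the concentration lysing 50% of cells; duplicates in at least two independent experiments.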

[9] = system: Pseudomonas aeruginosa; experiment: Antimicrobial activity against Pseudomonas aeruginosa assessed as flagella attachment level at 30 uM after 60 mins by negative staining based TEM analysis; assay type: functional, organism-based; how it was run: as §2
[10] = system: Staphylococcus aureus; experiment: Antimicrobial activity against Staphylococcus aureus clinical isolates from university hospital in Motol assessed as reduction in bacterial growth after 20 hrs by drop diffusion test; assay type: functional
[11] = system: Pseudomonas aeruginosa; experiment: Antimicrobial activity against Pseudomonas aeruginosa assessed as detached cell envelope at 30 uM after 60 mins by negative staining based TEM analysis; assay type: functional, organism-based; how it was run: as §2
[12] = system: Pseudomonas aeruginosa; experiment: Antimicrobial activity against Pseudomonas aeruginosa assessed as flagella detachment at 150 uM after 60 mins by negative staining based TEM analysis; assay type: functional, organism-based; how it was run: as §2
[13] = system: Pseudomonas aeruginosa; experiment: Bactericidal activity against Pseudomonas aeruginosa assessed as reduction in bacterial count at 8 uM after 60 mins by time kill assay; assay type: functional
How it was run: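 Time-kill: P. aeruginosa (final about 5 × 10^5 cfu/mL) in LB with peptide (8 μM) or medium control was incubated 4 h at 37 °C with shaking. Samples were taken at 0–240 min, serially diluted in 0.9% NaCl and plated on LB agar overnight at 37 °C. Viable counts are given as cfu/mL; means of four independent measurements.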

[14] = system: Pseudomonas aeruginosa; experiment: Antimicrobial activity against Pseudomonas aeruginosa assessed as induction of cell integrity break down at 30 uM after 60 mins by TEM analysis; assay type: functional, organism-based; how it was run: as §2
[15] = system: Pseudomonas aeruginosa; experiment: Antimicrobial activity against Pseudomonas aeruginosa assessed as disruption of cell envelope at 30 uM after 60 mins by negative staining based TEM analysis; assay type: functional, organism-based; how it was run: as §2
[16] = system: Pseudomonas aeruginosa; experiment: Antimicrobial activity against Pseudomonas aeruginosa clinical isolates assessed as FIC index in presence of tetracycline after 20 hrs by drop diffusion test; assay type: functional
[17] = system: Pseudomonas aeruginosa; experiment: Antimicrobial activity against Pseudomonas aeruginosa assessed as cell damage at 150 uM after 60 mins by negative staining based TEM analysis; assay type: functional, organism-based; how it was run: as §2
[18] = system: Staphylococcus aureus; experiment: Antimicrobial activity against Staphylococcus aureus clinical isolates from Liberec regional hospital assessed as reduction in bacterial growth after 20 hrs by broth microdilution assay
[19] = system: Staphylococcus epidermidis; experiment: Antimicrobial activity against Staphylococcus epidermidis assessed as reduction in bacterial growth after 20 hrs by broth microdilution assay
[20] = system: Pseudomonas aeruginosa; experiment: Antimicrobial activity against Pseudomonas aeruginosa clinical isolates assessed as reduction in bacterial growth after 20 hrs by […]; assay type: functional; how it was run: as §1
[21] = system: Bacillus subtilis; experiment: Antimicrobial activity against Bacillus subtilis assessed as reduction in bacterial growth after 20 hrs by […]; assay type: functional; how it was run: as §1
[22] = system: Pseudomonas aeruginosa; experiment: Antimicrobial activity against Pseudomonas aeruginosa clinical isolates assessed as FIC index in presence of rifampicin after 20 hrs by drop diffusion test; assay type: functional
[23] = system: Staphylococcus aureus; experiment: Antimicrobial activity against Staphylococcus aureus 6271 assessed as reduction in bacterial growth after 20 hrs by broth microdilution assay; conditions: Staphylococcus aureus, 6271, 20 h
[24] = system: Pseudomonas aeruginosa; experiment: Induction of cell permeabilization in Pseudomonas aeruginosa assessed as propidium iodide uptake 10 to 100 mins; assay type: functional, organism-based
How it was run: (§3)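 Mid-log P. aeruginosa was washed twice and resuspended in PBS (pH 7) at 10^8 cfu/mL with propidium iodide at 10 μg/mL. Peptide was added by 2-fold serial dilution in PBS (0.625–20 μM), with PBS as blank and octenidine dihydrochloride (4 μM final) as positive control. Plates were kept at 37 °C in the dark for 120 min, reading fluorescence (ex 544/em 620 nm) every minute. Means of at least three measurements.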

[25] = system: Escherichia coli; experiment: Antimicrobial activity against Escherichia coli assessed as reduction in bacterial growth after 20 hrs by […]; assay type: functional; how it was run: as §1
[26] = system: Pseudomonas aeruginosa; experiment: Induction of cell permeabilization in Pseudomonas aeruginosa assessed as propidium iodide uptake at 5 to 10 uM after 10 mins; assay type: functional, organism-based; how it was run: as §3
[27] = system: Staphylococcus aureus; experiment: Antimicrobial activity against Staphylococcus aureus clinical isolates from Liberec regional hospital assessed as reduction in bacterial growth after 20 hrs by […]; assay type: functional; how it was run: as §1
[28] = system: Pseudomonas aeruginosa; experiment: Bactericidal activity against Pseudomonas aeruginosa assessed as reduction in bacterial count at 24 uM after 60 mins by time kill assay; assay type: functional
How it was run: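 P. aeruginosa inoculum about 5 × 10^5 cfu/mL in LB mixed 1:1 with LB alone or LB containing test agent at final 8, 24, 80 or 20 μM. Incubation was at 37 °C with shaking for 4 h. Aliquots taken at 0–240 min were serially diluted in 0.9% NaCl and plated on LB agar overnight at 37 °C. Viable cfu/mL were counted; means of four independent measurements.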

[29] = system: Pseudomonas aeruginosa; experiment: Ratio of MIC for Pseudomonas aeruginosa to PC50 for induction of permeabilization in Pseudomonas aeruginosa; assay type: functional
How it was run: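 PC50: washed 10^8 cfu/mL cells in PBS pH 7 with PI 10 μg/mL, peptide 0.31–80 μM, 90 min at 37 °C dark, fluorescence 544/620 nm as % of 4 μM octenidine, interpolated from log-concentration curve.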

Row | Substance | fractional inhibitory concentration index (FICI) [1] | MIC [2] [µM] | MIC [3] [µM] | MIC [5] [µM] | HC50 at 1 h [8] [µM] | MIC [10] [µM] | Activity [14] | fractional inhibitory concentration index (FICI) [16] | MIC [19] [µM] | MIC [20] [µM] | MIC [21] [µM] | fractional inhibitory concentration index (FICI) [22] | MIC [23] [µM] | Activity [24] | MIC [25] [µM] | other results
1 | H-GIMSSLMKKLKKIIAK-NH2 | 0.33 | ≤ 3 | 5 | 5.2 | > 400 | 23 | Active | 0.65 | 1.9 | 7.4 | ≤ 7 | 0.43 | 32 | Active | 9 | Activity [4]: 60%; Activity [6]: Active; Activity [7]: Active; Activity [9]: Active; Activity [11]: Active; Activity [12]: Active; fold change (FC) [13]: 2; Activity [15]: Active; Activity [17]: Active; MIC [18]: 7.6 µM
2 | H-GIWSSLLKKLKKIIAK-NH2 | 0.4 | ≤ 3 | 6.3 | 16 | 165 | 5.3 | Dose-dependent effect | 0.35 | 1.5 | 21 | ≤ 7 | 0.27 | 20 | Dose-dependent effect | 1.6 | Activity [26]: Active; MIC [27]: 4.6 µM; fold change (FC) [28]: 2; Ratio [29]: 30
